# Bioassay records (PubChem BioAssay)
# CAL PDZ FP-1 = inhibitors of human CAL PDZ peptide binding; Q9HD26; 330,000 tested, 0.02% active; purified CAL PDZ, TMR-peptide fluorescence polarization, 1 h; inhibition, % at 20 µM;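 active = highest replicate inhibition of at least 40%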
#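 material = purified tagged CAL PDZ domain construct (CerCALP) | buffer or medium = sodium phosphate/NaCl buffer pH 7.4 with TCEP, IgG, Thesit | reagent = TMR-labelled reporter peptide T*-PRC34 bound in PDZ groove | incubation = 1 h room-temperature incubation prior to read | measured by = fluorescence polarization (mP) | evaluation = percent inhibition from loss of millipolarization | control set = unlabelled peptide and DMSO controls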
# DYRK1A inh = inhibitors of rat Dyrk1A kinase | 310,000 tested, 0.43% active | ADP-Glo luminescence, NFATc1 peptide | inhibition, % at 12.5 µM; in the data active = inhibition above about 50%
# CDK5 inh = inhibitors of human CDK5/p35 kinase; inhibition, % at 10 µM; Recombinant CDK5/p35, ADP-Glo luminescence, 60 min; 330,000 tested, 0.01% active; Q00535+Q15078;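 active = highest replicate inhibition of at least 50% and at least 75% of replicates reaching 50%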
# CAL PDZ FP-2 = CAL PDZ (human) peptide binding inhibition. Q9HD26. purified CAL PDZ, TMR-peptide fluorescence polarization, 1 h. inhibition, % at 24.9 µM. 300,000 tested, 0.92% active. AID 602252;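 active = mean inhibition of at least 30% with at least half of replicates also reaching 30%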
# dFosB act-1 = mouse delta FosB homodimer activation; P13346; purified delta FosB, TAMRA-CDK5 oligo fluorescence polarization; percent of positive-control signal above neutral wells; activation, % at 25 µM; 340,000 tested, 0.99% active; AID 493131;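 active = mean activation above about 17%, with every replicate also reaching it, limit read from the data, passing the limit was not always enough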
# Rtt109 Vps75 = inhibitors of Candida albicans Rtt109/Vps75 histone acetyltransferase; Q5AAJ8; purified Rtt109/Vps75, ThioGlo CoA-SH fluorescence, 4 h; inhibition, % at 34.9 µM; 330,000 tested, 0.16% active; AID 540336;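 active = inhibition of at least 50% in every replicate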
# Target sequence (Q5AAJ8 whole entry, looked up): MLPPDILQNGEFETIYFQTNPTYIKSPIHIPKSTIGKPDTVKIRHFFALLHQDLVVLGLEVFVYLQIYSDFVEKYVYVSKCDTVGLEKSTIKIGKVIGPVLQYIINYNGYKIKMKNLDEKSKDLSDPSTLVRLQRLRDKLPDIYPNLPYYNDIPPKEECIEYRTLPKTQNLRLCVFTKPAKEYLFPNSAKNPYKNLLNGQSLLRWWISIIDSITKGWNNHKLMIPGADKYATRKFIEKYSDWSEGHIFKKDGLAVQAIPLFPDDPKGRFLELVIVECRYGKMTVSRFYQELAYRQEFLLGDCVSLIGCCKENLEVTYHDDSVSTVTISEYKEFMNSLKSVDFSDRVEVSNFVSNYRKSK
# dFosB act-2 = activators of mouse delta FosB homodimer DNA binding. activation, % at 24.9 µM. 2,400 tested, under 10 active. purified delta FosB, TAMRA-CDK5 oligo fluorescence polarization; normalised: neutral wells 0, positive control 100. shares compounds with dFosB act-1;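 active = highest replicate activation at or above 34% and every replicate reaching that threshold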;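 note: higher polarization means more probe DNA bound by delta FosB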
# A number is an active result; 0 = inactive; ? = inconclusive; - = not tested or not shown. This is a sample that favours compounds with a hit; in the whole collection about 2.2% have one here.
SMILES,CAL PDZ FP-1,DYRK1A inh,CDK5 inh,CAL PDZ FP-2,dFosB act-1,Rtt109 Vps75,dFosB act-2
COc1ccc(-c2nc(C(N)=O)c3[nH]c(=O)n(-c4cccc(Cl)c4)c3n2)cc1OC,0,0,0,0,29,0,0
Cn1c2ccccc2c2cc(C(=O)OCC(=O)N3CC(=O)Nc4ccccc43)sc21,0,0,0,0,39,0,0
CC1CC(C)CN(C(=O)Cn2c(SCC(=O)N3CCc4ccccc4C3)nc3ccccc32)C1 (stereo not given),0,0,0,0,24,0,0
COc1ccc(S(=O)(=O)N(CC(=O)NN=C2CCN(C)CC2)c2cc(Cl)ccc2OC)cc1OC,0,0,0,0,0,0,-
CCOc1ccc(CCN2C(=S)N([C@@H](CC(C)C)CN3CCCC3CN3C(=S)NC[C@@H]3Cc3ccc(O)cc3)C[C@@H]2Cc2ccc(O)cc2)cc1 (stereo not given in full),0,-,0,0,51,0,0
Cc1ccc(-c2cc(C(=O)N/N=C/c3c(C)nn(C)c3C)c3ccccc3n2)cc1C,0,0,0,0,43,0,0
COc1cc(OC)c(N(C)S(=O)(=O)c2cccc(C(=O)Nc3nnc(C4CC4)s3)c2)cc1Cl,0,0,0,0,63,0,0
CC(=O)c1sc(NC(=O)c2ccc(C)c(C)c2)nc1C,0,0,0,0,23,0,0
CN(C)CCCN1C(=O)c2cccc3cccc(c23)C1=O,0,0,0,0,20,0,0
Cc1ccc(NC(=O)Nc2ccc3c(c2)OCO3)cc1F,0,-,0,-,0,0,-
CCOC(=O)c1sc(N(Cc2ccccc2)C(=O)CSc2nnc(C3CC3)n2N)nc1C,0,0,0,0,0,-,-
COc1ccccc1C(=O)Nc1nc2cc3c(cc2s1)OCCO3,0,0,0,0,31,0,0
O=C(Nc1cccc(-c2nc3cccnc3s2)c1)C1c2ccccc2Oc2ccccc21,0,0,0,0,?,0,-
NS(=O)(=O)c1ccc(C(=O)Nc2ccc(-c3nc4cccnc4s3)cc2)cc1,0,0,0,0,43,0,0
CCc1ccc(NC(=O)CSc2nc3n[nH]c(C)c3c(=N)n2-c2cccc(OC)c2)cc1,0,0,0,-,42,0,0
Cc1ccc(-c2ccc(C#N)c(=O)n2CC(=O)N(C)C)cc1,0,-,0,0,0,0,-
O=S(=O)(c1cnc[nH]1)N1CCc2ccccc21,0,0,0,0,20,0,0
COc1cc(S(=O)(=O)Nc2ccc(C)cc2)ccc1N=Cc1c(C)c(C#N)c(=O)n(C)c1O,0,0,0,0,128,0,0
O=C1CC(c2cccc(Cl)c2)Cc2nc(N3CCN(c4ccccc4)CC3)ncc21 (stereo not given),0,0,0,0,0,0,-
CN(C)CCCN1C(=O)c2cc3ccccc3cc2C1=O,0,0,0,0,0,0,-
COc1ccc(-c2cc3ccc(OC)cc3cn2)cc1,0,0,0,0,0,0,-
COc1ccccc1C(=O)NCCC(=O)NC1CCCCCC1,0,0,0,-,0,0,-
Cn1c(NCc2cccc(Br)c2)nc2ccccc21,0,0,0,0,0,0,-
COc1ccc(C(=O)CN2CCN(CCN3C(=O)c4cccc5cccc(c45)C3=O)CC2)cc1,0,0,0,0,42,0,0
CCNC(=O)c1c(NC(=O)C2COc3ccccc3O2)sc2c1CCCC2 (stereo not given),0,0,0,0,27,0,0
CCN(CC)S(=O)(=O)c1cccc(C(=O)Nc2nc3cc4c(cc3s2)OCCO4)c1,0,0,0,0,23,-,0
CC(=O)NCCNS(=O)(=O)c1ccc(C)c([N+](=O)[O-])c1,0,0,0,0,0,0,-
CC1Cc2ccccc2N1S(=O)(=O)c1cnc[nH]1 (stereo not given),-,0,0,0,0,0,-
